Legend:
[1] = Cytotoxicity against human HepG2(2.2.15) cells by modified-MTT assay; type: cell-based
How it was run: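 HepG 2.2.15 cells in RPMI-1640 with 10% fetal calf serum at 37 °C, 5% CO2. Compounds in DMSO, final DMSO below 2.5 μL/mL. Viability read by modified MTT method. CC50 is the mean of at least two experiments.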

Hepatitis B virus [2] = experiment: Antiviral activity against Hepatitis B virus infected in human HepG2(2.2.15) cells assessed as inhibition of viral DNA replication by PCR analysis; type: functional, organism-based
How it was run: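 HepG 2.2.15 cells grown in RPMI-1640 with 10% fetal calf serum, […] and penicillin/streptomycin at 37 °C, 5% CO2. Compounds added in DMSO, kept below 2.5 μL/mL. HBV DNA quantified by SYBR Green real-time PCR with HBV-specific primers spanning 541–591 bp. IC50 values are means of at least two experiments.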

[3] = Selectivity index, ratio of CC50 for human HepG2(2.2.15) cells to IC50 for Hepatitis B virus infected in human HepG2(2.2.15) cells assessed as inhibition of viral surface antigen secretion; type: functional
How it was run: (§1)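 SI calculated as CC50 (MTT, HepG 2.2.15) divided by IC50 for the named read-out (HBV DNA by real-time PCR, or HBeAg or HBsAg secretion by ELISA), in the same cell line.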

Hepatitis B virus [4] = experiment: Antiviral activity against Hepatitis B virus infected in human HepG2(2.2.15) cells assessed as inhibition of viral surface antigen secretion by ELISA; type: functional, organism-based
How it was run: (§2)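 HepG 2.2.15 cells in RPMI-1640 with 10% fetal calf serum at 37 °C, 5% CO2. Compounds dissolved in DMSO, culture DMSO below 2.5 μL/mL. Secreted HBeAg and HBsAg measured by ELISA. IC50 values are means of at least two experiments.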

Hepatitis B virus [5] = experiment: Antiviral activity against Hepatitis B virus infected in human HepG2(2.2.15) cells assessed as inhibition of viral e antigen secretion by ELISA; type: functional, organism-based; how it was run: as §2
[6] = Selectivity index, ratio of CC50 for human HepG2(2.2.15) cells to IC50 for Hepatitis B virus infected in human HepG2(2.2.15) cells assessed as inhibition of viral DNA replication; type: functional; how it was run: as §1
[7] = Selectivity index, ratio of CC50 for human HepG2(2.2.15) cells to IC50 for Hepatitis B virus infected in human HepG2(2.2.15) cells assessed as inhibition of viral e antigen secretion; type: functional; how it was run: as §1

| Compound | CC50 [1] [µM] | IC50 (Hepatitis B virus [2]) [µM] | Ratio CC50/IC50 [3] | IC50 (Hepatitis B virus [4]) [µM] | IC50 (Hepatitis B virus [5]) [µM] | Ratio CC50/IC50 [6] | Ratio CC50/IC50 [7] |
| --- | --- | --- | --- | --- | --- | --- | --- |
| COc1ccc(/C=C/C(=O)O[C@H]2CC[C@@]3(C)C(=CC[C@]4(O)[C@@H]3C[C@@H](OC(=O)/C=C(\C)C(C)C)[C@@]3(C)[C@]4(O)CC[C@@]3(O)C(C)=O)C2)cc1 | > 1380 | 10.9 | >12.9 | 108 | 569 | >127.1 | >2.4 |
| COc1cccc(/C=C/C(=O)O[C@H]2CC[C@@]3(C)C(=CC[C@]4(O)[C@@H]3C[C@@H](OC(=O)/C=C(\C)C(C)C)[C@@]3(C)[C@]4(O)CC[C@@]3(OC(=O)/C=C/c3cccc(OC)c3)C(C)=O)C2)c1 | > 1370 | > 342 |  | > 1370 | > 1370 |  |  |
| CC(=O)[C@]1(O)CC[C@@]2(O)[C@]1(C)[C@H](OC(=O)/C=C(\C)C(C)C)C[C@@H]1[C@@]3(C)CC[C@H](OC(=O)/C=C/c4ccc(Cl)c(Cl)c4)CC3=CC[C@]12O | > 1420 | 14.1 | >12.7 | 112 | 949 | >101.2 | >1.5 |
| CC(=O)[C@]1(O)CC[C@@]2(O)[C@]1(C)[C@H](OC(=O)/C=C(\C)C(C)C)C[C@@H]1[C@@]3(C)CC[C@H](OC(=O)/C=C/c4cccc(C(F)(F)F)c4)CC3=CC[C@]12O | 718 | 14.9 | 6.4 | 112 | > 1190 | 48.3 |  |
| COc1ccc(/C=C/C(=O)O[C@H]2CC[C@@]3(C)C(=CC[C@]4(O)[C@@H]3C[C@@H](OC(=O)/C=C(\C)C(C)C)[C@@]3(C)[C@]4(O)CC[C@@]3(O)C(C)=O)C2)c(OC)c1OC | > 1550 | 21.1 | >125 | 12.4 | 28 | >73.5 | >55.3 |
| CC(=O)[C@]1(O)CC[C@@]2(O)[C@]1(C)[C@H](OC(=O)/C=C(\C)C(C)C)C[C@@H]1[C@@]3(C)CC[C@H](OC(=O)/C=C/c4ccc(F)cc4)CC3=CC[C@]12O | > 1290 | 10.4 | >28.3 | 45.6 | 39.5 | >123.9 | >32.6 |
| CCOc1ccccc1/C=C/C(=O)O[C@H]1CC[C@@]2(C)C(=CC[C@]3(O)[C@@H]2C[C@@H](OC(=O)/C=C(\C)C(C)C)[C@@]2(C)[C@]3(O)CC[C@@]2(O)C(C)=O)C1 | > 1730 | 12 | >42.6 | 40.6 | 404 | >143.8 | >4.3 |
| CC(=O)[C@]1(O)CC[C@@]2(O)[C@]1(C)[C@H](OC(=O)/C=C(\C)C(C)C)C[C@@H]1[C@@]3(C)CC[C@H](OC(=O)/C=C/c4cc(F)cc(F)c4)CC3=CC[C@]12O | > 1340 | 18.6 | >66 | 20.3 | 90.7 | >72 | >14.8 |
| COc1cc(/C=C/C(=O)O[C@H]2CC[C@@]3(C)C(=CC[C@]4(O)[C@@H]3C[C@@H](OC(=O)/C=C(\C)C(C)C)[C@@]3(C)[C@]4(O)CC[C@@]3(O)C(C)=O)C2)ccc1OC(C)=O | < 9.97 | 4.39 |  | < 9.97 | 653 | <2.3 |  |
| CC(=O)[C@]1(O)CC[C@@]2(O)[C@]1(C)[C@H](OC(=O)/C=C(\C)C(C)C)C[C@@H]1[C@@]3(C)CC[C@H](OC(=O)/C=C/c4ccc(Cl)cc4)CC3=CC[C@]12O | 701 | 16.3 | 5.9 | 119 | > 701 | 43.1 |  |
| C[C@H](Cn1cnc2c(N)ncnc21)OCP(=O)(O)O [TENOFOVIR ANHYDROUS] | > 1740 | 0.68 | >1.2 |  | 1160 | >2560.2 | >1.5 |
| CC(=O)[C@]1(O)CC[C@@]2(O)[C@]1(C)[C@H](OC(=O)/C=C(\C)C(C)C)C[C@@H]1[C@@]3(C)CC[C@H](O)CC3=CC[C@]12O [CAUDATIN] |  |  | 1.7 |  | > 183 | 6 | <1.3 |
| CC(=O)[C@]1(O)CC[C@@]2(O)[C@]1(C)[C@H](OC(=O)/C=C(\C)C(C)C)C[C@@H]1[C@@]3(C)CC[C@H](OC(=O)/C=C/c4ccccc4)CC3=CC[C@]12O | > 1420 | 5.91 | >29.3 | 48.3 | 94.2 | >239.9 | >15 |
| CC(=O)[C@]1(O)CC[C@@]2(O)[C@]1(C)[C@H](OC(=O)/C=C(\C)C(C)C)C[C@@H]1[C@@]3(C)CC[C@H](OC(=O)/C=C/c4ccccc4F)CC3=CC[C@]12O | 523 | 7.68 | 7.3 | 72 | 21.6 | 68.1 | 24.2 |
| CC(=O)[C@]1(O)CC[C@@]2(O)[C@]1(C)[C@H](OC(=O)/C=C(\C)C(C)C)C[C@@H]1[C@@]3(C)CC[C@H](OC(=O)/C=C/c4ccccc4C)CC3=CC[C@]12O | 1370 | 7.2 | 16.9 | 81.1 | 230 | 190.4 | 6 |
| CC(=O)[C@]1(OC(=O)/C=C/c2ccccc2[N+](=O)[O-])CC[C@@]2(O)[C@]1(C)[C@H](OC(=O)/C=C(\C)C(C)C)C[C@@H]1[C@@]3(C)CC[C@H](OC(=O)/C=C/c4ccccc4[N+](=O)[O-])CC3=CC[C@]12O | > 1740 | > 434 | >15 | 116 | 522 |  | >3.3 |
| CC(=O)[C@]1(O)CC[C@@]2(O)[C@]1(C)[C@H](OC(=O)/C=C(\C)C(C)C)C[C@@H]1[C@@]3(C)CC[C@H](OC(=O)/C=C/c4ccc(O)c(O)c4)CC3=CC[C@]12O | 8.49 | 9.1 |  | 16.1 | > 567 |  |  |
| CC(=O)[C@]1(O)CC[C@@]2(O)[C@]1(C)[C@H](OC(=O)/C=C(\C)C(C)C)C[C@@H]1[C@@]3(C)CC[C@H](OC(=O)/C=C/c4ccc(C)cc4)CC3=CC[C@]12O | 550 | 12 | 5.1 | 108 | > 550 | 46 |  |
| COc1ccc(/C=C/C(=O)O[C@H]2CC[C@@]3(C)C(=CC[C@]4(O)[C@@H]3C[C@@H](OC(=O)/C=C(\C)C(C)C)[C@@]3(C)[C@]4(O)CC[C@@]3(OC(=O)/C=C/c3ccc(OC)c(OC)c3)C(C)=O)C2)cc1OC | > 1210 | > 307 | >2.3 | 528 | 632 |  | >1.9 |
| CC(=O)[C@]1(O)CC[C@@]2(O)[C@]1(C)[C@H](OC(=O)/C=C(\C)C(C)C)C[C@@H]1[C@@]3(C)CC[C@H](OC(=O)/C=C/c4cc(C(F)(F)F)cc(C(F)(F)F)c4)CC3=CC[C@]12O | > 1280 | > 321 | >3 | 433 | 612 |  | >2.1 |
| CC(=O)[C@]1(O)CC[C@@]2(O)[C@]1(C)[C@H](OC(=O)/C=C(\C)C(C)C)C[C@@H]1[C@@]3(C)CC[C@H](OC(=O)/C=C/c4cccc(OC(F)(F)F)c4)CC3=CC[C@]12O | 584 | 5.71 | 2.5 | 236 | > 584 | 102.3 |  |
| CC(=O)[C@]1(O)CC[C@@]2(O)[C@]1(C)[C@H](OC(=O)/C=C(\C)C(C)C)C[C@@H]1[C@@]3(C)CC[C@H](OC(=O)/C=C/c4c(F)c(F)c(F)c(F)c4F)CC3=CC[C@]12O | < 8.22 | 9.9 |  | 26.3 | 353 |  |  |
| CC(=O)[C@]1(OC(=O)/C=C/c2ccc(Cl)cc2)CC[C@@]2(O)[C@]1(C)[C@H](OC(=O)/C=C(\C)C(C)C)C[C@@H]1[C@@]3(C)CC[C@H](OC(=O)/C=C/c4ccc(Cl)cc4)CC3=CC[C@]12O | > 1160 | > 290 |  | > 290 | > 290 |  |  |
| CC(=O)Oc1ccc(/C=C/C(=O)O[C@H]2CC[C@@]3(C)C(=CC[C@]4(O)[C@@H]3C[C@@H](OC(=O)/C=C(\C)C(C)C)[C@@]3(C)[C@]4(O)CC[C@@]3(O)C(C)=O)C2)cc1 | < 6.96 | 3.42 |  | < 6.96 | 231 | <2 |  |

Reference: ChEMBL document CHEMBL2046311, “Design, synthesis, and molecular hybrids of caudatin and cinnamic acids as novel anti-hepatitis B virus agents” (Eur J Med Chem, 2012)
